# Source: publication PMC6722387 (Cellular and Molecular Gastroenterology and Hepatology, 2019)
# Assays:
# human iPS-IECMs [1] = experiment: LY permeability test across human iPS-IECMs; type: in vitro ADME; conditions: Ad-LacZ- and Ad-TF-transduced cells; apical to basolateral; 60 μM LY, 70 min, 37°C
# human iPS-IECMs [2] = experiment: Determination of Fg value; type: in vitro ADME; conditions: 3 μM MDZ apical, 60-minute incubation
# Summary of the method: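 Monolayers on inserts were preincubated 10 min at 37°C in HBSS with 10 mM HEPES, pH 7.4. Apical: 3 μM midazolam in HBSS; basolateral: HBSS with 0.1% DMSO. After 60 min at 37°C, both chambers and the twice-washed cells were collected into acetonitrile/ethanol (7:3) with candesartan internal standard. Midazolam and 1′-OH midazolam were quantified by UPLC-MS/MS. Fg was derived from summed metabolite across all compartments plus basolateral and cellular midazolam.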
# human intestinal tissue = human intestinal tissue / human in vivo; cited from earlier work
Molecule,Lucifer yellow (LY) Papp (human iPS-IECMs [1]),Fg (fraction passing the gut wall) (human iPS-IECMs [2]),Fg (fraction passing the gut wall) (human intestinal tissue)
LY CH Dipotassium Salt,approximately 0.44 ×10^–6 cm/s,,
"Cc1ncc2n1-c1ccc(Cl)cc1C(c1ccccc1F)=NC2 [MDZ, midazolam]",,0.73,0.57
